According to ChEMBL document CHEMBL4321838, “Drug Design Targeting T-Cell Factor-Driven Epithelial-Mesenchymal Transition as a Therapeutic Strategy for Colorectal Cancer” (J Med Chem, 2019):
The source made the active and inactive calls.

Legend:
[1] = target: T1, DNA topoisomerase 2-alpha (Homo sapiens, UniProt P11388); experiment: Inhibition of human topoisomerase 2alpha mediated decatenation at 30 uM using kDNA as susbtrate preincubated for 20 mins followed by substrate and ATP addition and measured after 1 hr by ethidium bromide staining based gel electrophoresis method relative to control
T1 sequence (P11388 whole entry): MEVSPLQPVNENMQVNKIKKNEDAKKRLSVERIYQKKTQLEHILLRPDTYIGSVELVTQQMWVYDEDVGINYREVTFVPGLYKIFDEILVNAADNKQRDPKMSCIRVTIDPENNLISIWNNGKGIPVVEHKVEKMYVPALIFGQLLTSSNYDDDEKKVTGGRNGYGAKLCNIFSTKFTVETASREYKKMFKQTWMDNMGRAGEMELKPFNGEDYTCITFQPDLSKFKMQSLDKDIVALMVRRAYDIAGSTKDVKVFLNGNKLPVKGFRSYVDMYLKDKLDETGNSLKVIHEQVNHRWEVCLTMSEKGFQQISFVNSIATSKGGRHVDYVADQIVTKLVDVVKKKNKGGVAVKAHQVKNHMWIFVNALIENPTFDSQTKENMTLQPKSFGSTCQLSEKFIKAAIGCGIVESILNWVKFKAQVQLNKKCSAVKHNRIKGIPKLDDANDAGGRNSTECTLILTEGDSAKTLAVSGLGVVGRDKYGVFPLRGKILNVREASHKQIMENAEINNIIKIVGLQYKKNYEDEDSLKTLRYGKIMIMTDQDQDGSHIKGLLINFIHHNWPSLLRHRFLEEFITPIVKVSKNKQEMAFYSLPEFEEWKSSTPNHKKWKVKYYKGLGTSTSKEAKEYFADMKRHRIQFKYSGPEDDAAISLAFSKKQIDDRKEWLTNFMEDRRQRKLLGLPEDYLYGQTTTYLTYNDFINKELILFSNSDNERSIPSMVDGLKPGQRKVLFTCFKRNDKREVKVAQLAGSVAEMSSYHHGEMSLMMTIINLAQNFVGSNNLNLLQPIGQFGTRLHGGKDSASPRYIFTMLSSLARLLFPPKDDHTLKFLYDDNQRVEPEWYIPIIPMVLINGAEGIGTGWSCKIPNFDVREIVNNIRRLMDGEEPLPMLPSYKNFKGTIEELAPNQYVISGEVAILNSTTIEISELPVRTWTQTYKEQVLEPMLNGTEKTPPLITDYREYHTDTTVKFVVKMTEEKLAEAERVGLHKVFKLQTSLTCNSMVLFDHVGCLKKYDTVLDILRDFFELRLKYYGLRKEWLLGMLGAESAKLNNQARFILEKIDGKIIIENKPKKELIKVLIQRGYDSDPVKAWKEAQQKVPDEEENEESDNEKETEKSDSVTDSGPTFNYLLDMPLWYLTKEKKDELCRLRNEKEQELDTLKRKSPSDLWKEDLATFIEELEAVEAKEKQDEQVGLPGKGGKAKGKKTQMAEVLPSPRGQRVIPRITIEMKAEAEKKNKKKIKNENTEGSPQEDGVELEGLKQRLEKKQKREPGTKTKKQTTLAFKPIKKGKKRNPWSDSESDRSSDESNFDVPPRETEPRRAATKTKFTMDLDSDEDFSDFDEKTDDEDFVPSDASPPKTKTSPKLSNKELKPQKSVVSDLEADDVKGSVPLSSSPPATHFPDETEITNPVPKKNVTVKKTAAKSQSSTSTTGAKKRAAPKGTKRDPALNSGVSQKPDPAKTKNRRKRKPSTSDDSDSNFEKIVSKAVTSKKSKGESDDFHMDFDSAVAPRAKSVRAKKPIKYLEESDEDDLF
How it was run: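 Human TOP2A (3 U) preincubated 20 min at 37 °C with compound at 30 μM in 1.2% DMSO. Reaction started with 2 mM ATP and 35 ng kDNA and run 1 h at 37 °C. Products resolved on 0.8% agarose in TBE with 0.2 μg/mL ethidium bromide; decatenated bands compared with vehicle.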

[2] = Metabolic stability in CD-1 mouse inactive microsomes incubated for 1 hr by LC-MS/MS analysis; assay type: ADME, Microsome
[3] = target: T1, DNA topoisomerase 2-alpha; experiment: Inhibition of topoisomerase 2alpha dependent TCF transcription in human SW620 organoids transduced with TOPflash luminescent reporter at 10 uM after 72 hrs by luciferase based TOPFlash reporter gene assay
[4] = target: T1, DNA topoisomerase 2-alpha; experiment: Inhibition of topoisomerase 2alpha in human SW620 organoids transfected with VimPro-GFP reporter assessed as reversion of epithelial-mesenchymal transition by measuring reduction in vimentin expression at 10 uM after 72 hrs by Hoechst 33342 staining based GFP reporter gene assay
How it was run: (§1)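 SW620 cells stably carrying VimPro-GFP or EcadPro-mCherry (puromycin selected) grown as organoids and dosed 72 h. Stained with 16 μM Hoechst 33342 for 1 h and imaged as 15 z-layers, 26.5 μm apart. Nuclei segmented and GFP- or mCherry-positive cells counted above background thresholds. Percent positive cells normalised to DMSO.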

[5] = target: T1, DNA topoisomerase 2-alpha; experiment: Inhibition of human topoisomerase 2alpha mediated decatenation using kDNA as susbtrate preincubated for 20 mins followed by substrate and ATP addition and measured after 1 hr by ethidium bromide staining based gel electrophoresis method
How it was run: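 IC50 from decatenation gels: TOP2A at 4 U per reaction, compound as 2-fold serial dilutions from 58.6 nM to 30 μM, 20 min preincubation. Then 2 mM ATP plus 35 ng kDNA for 1 h at 37 °C. Gels were 0.8% agarose with ethidium bromide, with decatenated and catenated DNA marker lanes.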

SW-620 [6] = experiment: Antiinvasive activity in human SW620 organoids transduced with NucLight-Red virus assessed as inhibition of cell invasion at 10 uM incubated for 72 hrs and measured after 72 hrs by matrigel based fluorescence analysis; assay type: functional
How it was run: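 NucLight-Red-labelled SW620 organoids treated 72 h at 10 μM in 0.1% DMSO, then dissociated. 5,000 live cells per well seeded in 50% Matrigel in the upper chamber of a migration plate, 0.5% FBS above and 20% FBS below. Invading cells tracked by bottom-side fluorescence over days, six replicates per condition.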

SW-620 [7] = experiment: Anticlonogenic activity against human SW620 cells assessed as loss of cancer stem cell stemness by measuring inhibition of colony formation at 10 uM incubated for 24 hrs followed by replating and measured after 7 days by clonogenic assay; assay type: functional, cell-based
[8] = target: T1, DNA topoisomerase 2-alpha; experiment: Inhibition of topoisomerase 2alpha dependent TCF transcription in human SW620 organoids transduced with TOPflash luminescent reporter after 72 hrs by luciferase based TOPFlash reporter gene assay
How it was run: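 SW620 cells stably carrying pCDH-TOPflash-luc grown as organoids: 5,000 cells per U-bottom well in phenol red-free RPMI with 5% FBS and 2% Matrigel, 72 h. Inhibitor then applied 72 h. One-Glo luciferase and CellTiter-Glo 3D added 1:1. Luciferase signal normalised to viability, then to DMSO controls.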

[9] = Drug metabolism in CD-1 mouse active microsomes assessed as CYP450-mediated oxidative phase 1 metabolite formation measured within 30 mins by LC-MS/MS analysis; assay type: ADME; details: 0.5 h
SW-620 [10] = experiment: Cytotoxicity against human SW620 organoids assessed as cell death with loss of membrane integrity after 72 hrs by CellTox Green assay; assay type: functional, cell-based; details: SW-620, 72 h
How it was run: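 SW620 tumor organoids exposed 72 h to inhibitor over 0–40 μM together with CellTox Green Express (0.5X). Whole-well mean fluorescence imaged (ex 488, em 500–550 nm). Normalised to lysis buffer as 0% viability and 0.4% DMSO as 100% viability.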

[11] = Drug metabolism in CD-1 mouse active microsomes assessed as CYP450-mediated oxidative phase 1 metabolite formation by LC-MS/MS analysis
[12] = target: T1, DNA topoisomerase 2-alpha; experiment: Inhibition of topoisomerase 2alpha in human SW620 organoids transfected with EcadPro-RFP reporter assessed as reversion of epithelial-mesenchymal transition by measuring increase in E-cadherin expression at 10 uM after 72 hrs by Hoechst 33342 staining based mCherryRFP reporter gene assay; how it was run: as §1
[13] = Drug metabolism in CD-1 mouse active microsomes assessed as metabolite formation at rate of first-order kinetics by LC-MS/MS analysis; assay type: ADME, Microsome
[14] = target: T1, DNA topoisomerase 2-alpha; experiment: Poison activity at topoisomerase 2alpha in human SW620 cells assessed as induction of DNA double stranded break by measuring gamma H2AX phosphorylation up to 40 uM after 6 hrs by Hoechst-33342 staining based immunofluorescence assay; assay type: cell-based
How it was run: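 SW620 monolayers, 20,000 cells per well, treated with compound for 6 or 24 h. Fixed in 4% paraformaldehyde, then permeabilised and blocked. Stained with γ-H2AX antibody overnight at 4 °C, FITC secondary antibody, and Hoechst 33342, then imaged at 20x.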

Compound: CC(=O)Nc1ccc2c(-c3ccco3)ccnc2c1O
- inhibition [1]: 0%

Compound: CC(=O)Nc1ccccc1-c1ccnc2c(O)c(NC(=O)CCN3CCOCC3)ccc12
- inhibition [1]: 1%

Compound: COc1cc(NC(C)=O)c(O)c2nccc(-c3ccccc3NC(=O)c3ccccc3)c12
- Stability [2]: Stable
- inhibition [3]: Active
- inhibition [4]: Active
- inhibition [1]: 100%
- IC50 [5]: 1200 nM
- inhibition (SW-620 [6]): Active
- inhibition (SW-620 [7]): Active
- IC50 [8]: 2400 nM
- Drug metabolism [9]: Metabolite_Detected
- EC50 (SW-620 [10]): > 30 µM
- Drug metabolism [11]: Metabolite_Notdetected
- inhibition [12]: Active

Compound: CC(=O)Nc1ccc2c(-c3ccoc3)ccnc2c1O
- inhibition [1]: 86%
- inhibition (SW-620 [6]): Active
- inhibition (SW-620 [7]): Active
- IC50 [8]: 1700 nM
- EC50 (SW-620 [10]): > 30 µM

Compound: CC(=O)Nc1ccc2c(-c3cc4ccccc4s3)ccnc2c1O
- inhibition [1]: 0%

Compound: COc1c(NC(C)=O)cc(OC)c2c(-c3ccccc3NC(=O)c3ccccc3)ccnc12
- inhibition [1]: 0%

Compound: CC(=O)Nc1ccc(-c2ccnc3c(O)c(NC(C)=O)ccc23)cc1
- Stability [2]: Stable
- inhibition [1]: 97%
- IC50 [5]: 1900 nM
- inhibition (SW-620 [6]): Active
- inhibition (SW-620 [7]): Active
- IC50 [8]: 2000 nM
- Drug metabolism [9]: Metabolite_Notdetected
- Drug metabolism [13]: Metabolite_Detected
- EC50 (SW-620 [10]): > 30 µM

Compound: CC(=O)Nc1ccc2c(-c3cccc(C(F)(F)F)c3)ccnc2c1O
- Stability [2]: Stable
- inhibition [1]: 97%
- IC50 [5]: 3400 nM
- Drug metabolism [9]: Metabolite_Notdetected
- Drug metabolism [13]: Metabolite_Detected

Compound: CC(=O)Nc1ccc2c(-c3cccs3)ccnc2c1O
- inhibition [1]: 100%
- IC50 [8]: 5000 nM
- EC50 (SW-620 [10]): > 30 µM

Compound: CC(=O)Nc1ccc2c(-c3cccc(F)c3)ccnc2c1O
- inhibition [1]: 100%

Compound: COc1ccc(F)cc1-c1ccnc2c(OC)c(NC(C)=O)ccc12
- inhibition [1]: 0%

Compound: Cn1ccc2c(c1=O)C(=O)c1nccc3c1c-2nc1ccccc13 [NEOAMPHIMIDINE]
- Activity [14]: Not Active

Compound: CC(=O)Nc1ccc2c(-c3cc(C(F)(F)F)ccc3O)ccnc2c1O
- inhibition [1]: 100%
